Measurements published in ChEMBL document CHEMBL4680130, “Substituted 4-phenylthiazoles: Development of potent and selective A, A and dual A/A adenosine receptor antagonists” (Eur J Med Chem, 2020).

Experiments:
Adenosine receptor A2a [1] = target: Adenosine receptor A2a (Rattus norvegicus, UniProt P30543); test: Displacement of [3H]MSX2 from adenosine receptor A2A in rat brain striatum membranes incubated for 30 mins by radioligand competition assay; type: cell membranes, Cell membrane
Adenosine receptor A1 [2] = target: T1, Adenosine receptor A1 (Rattus norvegicus, UniProt P25099); test: Displacement of [3H]CCPA from adenosine receptor A1 in rat brain cortex membranes incubated for 90 mins by radioligand competition assay; type: cell membranes, Cell membrane
T1 sequence (P25099 whole entry): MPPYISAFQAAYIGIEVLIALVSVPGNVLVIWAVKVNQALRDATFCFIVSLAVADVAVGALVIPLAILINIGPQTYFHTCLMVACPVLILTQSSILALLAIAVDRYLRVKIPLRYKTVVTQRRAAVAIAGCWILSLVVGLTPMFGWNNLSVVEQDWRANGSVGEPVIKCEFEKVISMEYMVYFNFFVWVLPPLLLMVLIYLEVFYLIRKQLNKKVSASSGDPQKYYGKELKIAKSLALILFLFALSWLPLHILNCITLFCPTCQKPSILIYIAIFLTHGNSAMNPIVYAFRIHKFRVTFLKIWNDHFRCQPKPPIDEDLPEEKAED

[3] = target: T2, Adenosine receptor A3 (Rattus norvegicus) (UniProt P28647); test: Displacement of [3H]NECA from rat adenosine receptor A3 expressed in CHO cell membranes at 0.1 uM incubated for 60 mins by radioligand competition assay relative to control; details: Cell membrane
T2 sequence (whole entry): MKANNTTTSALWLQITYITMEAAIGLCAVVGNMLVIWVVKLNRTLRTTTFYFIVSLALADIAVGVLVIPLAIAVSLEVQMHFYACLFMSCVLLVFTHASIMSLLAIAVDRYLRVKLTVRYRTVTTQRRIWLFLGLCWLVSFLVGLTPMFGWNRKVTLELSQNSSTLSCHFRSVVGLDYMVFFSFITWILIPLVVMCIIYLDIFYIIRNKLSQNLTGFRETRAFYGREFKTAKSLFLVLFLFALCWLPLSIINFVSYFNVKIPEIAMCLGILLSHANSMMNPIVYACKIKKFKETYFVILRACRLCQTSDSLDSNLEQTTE
In short: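 CHO membranes expressing rat A3, [3H]NECA 10 nM. Nonspecific binding defined by 100 µM R-PIA. Preincubated 20 min with adenosine deaminase, then 60 min at rt in 50 mM Tris-HCl pH 7.4 with 2.5% DMSO. GF/B filtration, scintillation counting.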

Adenosine receptor A1 [4] = target: T3, Adenosine receptor A1 (Homo sapiens, UniProt P30542); test: Displacement of [3H]CCPA from human adenosine receptor A1 expressed in CHO cell membranes incubated for 90 mins by radioligand competition assay; parameters: species or system Cell membrane
T3 sequence (P30542 whole entry): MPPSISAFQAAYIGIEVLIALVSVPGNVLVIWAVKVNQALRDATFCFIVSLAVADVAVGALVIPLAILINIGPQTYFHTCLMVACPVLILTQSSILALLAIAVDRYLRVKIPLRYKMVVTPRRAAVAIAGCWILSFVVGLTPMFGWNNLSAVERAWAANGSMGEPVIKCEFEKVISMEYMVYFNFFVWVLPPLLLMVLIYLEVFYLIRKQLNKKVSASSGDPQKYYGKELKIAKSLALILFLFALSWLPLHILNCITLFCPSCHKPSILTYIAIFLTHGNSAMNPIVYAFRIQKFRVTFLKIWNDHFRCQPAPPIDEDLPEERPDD

Adenosine receptor A3 [5] = target: T4, Adenosine receptor A3 (Rattus norvegicus, UniProt P28647); test: Displacement of [3H]NECA from rat adenosine receptor A3 expressed in CHO cell membranes incubated for 60 mins by radioligand competition assay; parameters: species or system Cell membrane
T4 sequence (P28647 whole entry): T2 sequence (whole entry)

Adenosine receptor A3 [6] = target: T5, Adenosine receptor A3 (Homo sapiens, UniProt P0DMS8); test: Displacement of [3H]PSB-11 from human adenosine receptor A3 expressed in CHO cell membranes incubated for 60 mins by radioligand competition assay; parameters: species or system Cell membrane
T5 sequence (P0DMS8 whole entry): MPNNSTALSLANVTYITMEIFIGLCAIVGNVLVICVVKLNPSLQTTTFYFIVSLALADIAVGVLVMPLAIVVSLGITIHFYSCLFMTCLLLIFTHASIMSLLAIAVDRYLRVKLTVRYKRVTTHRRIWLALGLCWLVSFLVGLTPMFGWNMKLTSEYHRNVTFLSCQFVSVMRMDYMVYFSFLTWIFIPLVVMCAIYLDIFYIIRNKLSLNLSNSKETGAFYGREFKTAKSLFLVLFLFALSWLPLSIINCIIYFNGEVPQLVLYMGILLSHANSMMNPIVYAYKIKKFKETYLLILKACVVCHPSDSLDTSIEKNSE

[7] = target: T6, Adenosine receptor A1 (Rattus norvegicus) (UniProt P25099); test: Displacement of [3H]CCPA from adenosine receptor A1 in rat brain cortex membranes at 0.1 uM incubated for 90 mins by radioligand competition assay; details: Cell membrane, filed as antagonist
T6 sequence (whole entry): T1 sequence (P25099 whole entry)
In short: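 A1 competition binding with [3H]CCPA, 0.5 nM. Membranes: CHO cells expressing human A1, or rat brain cortex. Membranes preincubated 20 min with adenosine deaminase (2 U/mL per mg protein). Incubation 90 min at rt in 50 mM Tris-HCl pH 7.4 with 2.5% final DMSO. Nonspecific binding defined by 10 µM 2-chloroadenosine. GF/B filtration, scintillation counting.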

Adenosine receptor A2b [8] = target: T7, Adenosine receptor A2b (Homo sapiens, UniProt P29275); test: Displacement of [3H]PSB-603 from human adenosine receptor A2B expressed in CHO cell membranes incubated for 75 mins by radioligand competition assay; parameters: species or system Cell membrane
T7 sequence (P29275 whole entry): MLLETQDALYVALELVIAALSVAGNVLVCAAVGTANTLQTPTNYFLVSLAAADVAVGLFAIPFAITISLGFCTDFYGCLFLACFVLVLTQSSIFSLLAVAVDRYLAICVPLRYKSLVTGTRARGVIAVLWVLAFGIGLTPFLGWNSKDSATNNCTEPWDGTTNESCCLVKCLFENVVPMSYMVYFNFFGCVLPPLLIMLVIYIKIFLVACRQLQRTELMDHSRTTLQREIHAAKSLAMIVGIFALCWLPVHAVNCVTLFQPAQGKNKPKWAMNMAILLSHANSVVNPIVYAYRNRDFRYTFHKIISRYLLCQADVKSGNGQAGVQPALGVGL

[9] = target: T8, Adenosine receptor A2b (Homo sapiens) (UniProt P29275); test: Displacement of [3H]PSB-603 from human adenosine receptor A2B expressed in CHO cell membranes at 0.1 uM incubated for 75 mins by radioligand competition assay relative to control; details: Cell membrane
T8 sequence (whole entry): T7 sequence (P29275 whole entry)
In short: (§1)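 CHO membranes expressing human or rat A2B, [3H]PSB-603 0.3 nM. Nonspecific binding defined by 10 µM DPCPX. Preincubated 20 min with adenosine deaminase, then 75 min at rt in Tris-HCl pH 7.4 with 2.5% DMSO. Filters washed with ice-cold 50 mM Tris-HCl containing 0.1% BSA; scintillation counting.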

Adenosine receptor A2a [10] = target: T9, Adenosine receptor A2a (Homo sapiens, UniProt P29274); test: Displacement of [3H]MSX2 from human adenosine receptor A2A expressed in HEK293 cell membranes incubated for 30 mins by radioligand competition assay; parameters: species or system Cell membrane
T9 sequence (P29274 whole entry): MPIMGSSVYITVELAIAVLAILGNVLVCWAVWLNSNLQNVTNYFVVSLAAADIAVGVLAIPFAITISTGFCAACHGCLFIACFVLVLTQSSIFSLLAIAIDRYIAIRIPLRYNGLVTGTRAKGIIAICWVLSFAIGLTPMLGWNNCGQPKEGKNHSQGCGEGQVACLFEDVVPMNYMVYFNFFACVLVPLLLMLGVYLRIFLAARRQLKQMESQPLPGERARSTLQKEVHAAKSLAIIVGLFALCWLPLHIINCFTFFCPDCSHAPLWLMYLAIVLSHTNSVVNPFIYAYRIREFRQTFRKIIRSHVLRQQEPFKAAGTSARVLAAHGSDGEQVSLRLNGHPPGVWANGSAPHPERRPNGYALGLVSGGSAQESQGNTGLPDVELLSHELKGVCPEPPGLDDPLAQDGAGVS

[11] = target: Adenosine receptor A2a (Rattus norvegicus) (UniProt P30543); test: Displacement of [3H]MSX2 from adenosine receptor A2A in rat brain striatum membranes at 0.1 uM incubated for 30 mins by radioligand competition assay relative to control; details: Cell membrane
Sequence of Adenosine receptor A2a (Rattus norvegicus) (P30543 whole entry): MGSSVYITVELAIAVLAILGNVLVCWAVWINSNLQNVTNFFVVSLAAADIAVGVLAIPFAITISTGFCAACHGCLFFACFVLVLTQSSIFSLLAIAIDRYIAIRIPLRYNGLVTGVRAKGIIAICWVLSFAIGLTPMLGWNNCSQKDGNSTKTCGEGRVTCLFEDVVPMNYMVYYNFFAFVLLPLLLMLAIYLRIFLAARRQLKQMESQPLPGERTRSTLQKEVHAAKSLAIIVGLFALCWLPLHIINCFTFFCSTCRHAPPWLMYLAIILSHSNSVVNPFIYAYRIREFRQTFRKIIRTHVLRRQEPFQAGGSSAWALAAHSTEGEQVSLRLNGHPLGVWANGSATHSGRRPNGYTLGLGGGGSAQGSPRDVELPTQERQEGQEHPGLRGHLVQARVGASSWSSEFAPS
In short: (§2)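 A2A binding, [3H]MSX-2 1.0 nM. Membranes: rat brain striatum, or HEK293 cells expressing human A2A. Adenosine deaminase preincubation 20 min, then 30 min at rt in 50 mM Tris-HCl pH 7.4 with 2.5% DMSO. Nonspecific binding defined by 50 µM NECA. GF/B filtration, scintillation counting. Single-concentration percent inhibition, ≥3 experiments in duplicate or triplicate.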

[12] = target: T10, Adenosine receptor A3 (Homo sapiens) (UniProt P0DMS8); test: Displacement of [3H]PSB-11 from human adenosine receptor A3 expressed in CHO cell membranes at 0.1 uM incubated for 60 mins by radioligand competition assay; details: Cell membrane, dose 1 µM, in the assay text read “1 uM” for “0.1 uM”
T10 sequence (whole entry): T5 sequence (P0DMS8 whole entry)
In short: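 CHO membranes expressing human A3, [3H]PSB-11 0.5 nM. Nonspecific binding defined by 100 µM R-PIA. Adenosine deaminase preincubation 20 min, then 60 min at rt in 50 mM Tris-HCl pH 7.4 with 2.5% DMSO. Filtered on GF/B, scintillation counted.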

Adenosine receptor A2a [13] = target: T9, Adenosine receptor A2a; test: Displacement of [3H]MSX2 from human adenosine receptor A2A expressed in HEK293 cell membranes at 0.1 uM incubated for 30 mins by radioligand competition assay relative to control; details: Cell membrane, in the assay text read “at 1 uM” for “at 0.1 uM”; in short: as §2
Adenosine receptor A2b [14] = target: T11, Adenosine receptor A2b (Rattus norvegicus, UniProt P29276); test: Displacement of [3H]PSB-603 from rat adenosine receptor A2B expressed in CHO cell membranes incubated for 75 mins by radioligand competition assay; parameters: species or system Cell membrane; in short: as §1
T11 sequence (P29276 whole entry): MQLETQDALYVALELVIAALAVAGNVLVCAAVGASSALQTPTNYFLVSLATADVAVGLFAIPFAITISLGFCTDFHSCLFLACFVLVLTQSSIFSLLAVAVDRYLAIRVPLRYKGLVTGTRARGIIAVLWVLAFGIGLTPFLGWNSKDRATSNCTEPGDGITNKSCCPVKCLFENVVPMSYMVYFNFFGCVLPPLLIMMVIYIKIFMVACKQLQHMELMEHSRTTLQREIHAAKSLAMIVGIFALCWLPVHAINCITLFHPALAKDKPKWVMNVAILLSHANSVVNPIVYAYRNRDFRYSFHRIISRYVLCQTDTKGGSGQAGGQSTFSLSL

Sequence of Adenosine receptor A2a (Rattus norvegicus, UniProt P30543) (P30543 whole entry): as the sequence (P30543 whole entry) above

Structure (SMILES): O=C(Nc1nc(-c2ccccc2)c(-c2nc3ccccc3c(=O)n2-c2ccc(Cl)cc2)s1)c1ccccc1
- Ki (Adenosine receptor A2a [1]): > 1000 nM
- Ki (Adenosine receptor A1 [2]): > 1000 nM
- inhibition [3]: 22%
- Ki (Adenosine receptor A1 [4]): > 1000 nM
- Ki (Adenosine receptor A3 [5]): > 10000 nM
- Ki (Adenosine receptor A3 [6]): 83.3 nM
- inhibition [7]: 16%
- Ki (Adenosine receptor A2b [8]): > 100 nM
- inhibition [9]: 12%
- Ki (Adenosine receptor A2a [10]): > 1000 nM
- inhibition [11]: 7%

Structure (SMILES): COc1ccc(C(=O)Nc2nc(-c3ccccc3)c(C(=O)c3ccc(F)cc3F)s2)cc1
- Ki (Adenosine receptor A2a [1]): > 1000 nM
- inhibition [12]: 24%
- Ki (Adenosine receptor A1 [4]): > 1000 nM
- inhibition (Adenosine receptor A2a [13]): 14%
- Ki (Adenosine receptor A3 [6]): > 1000 nM
- inhibition [7]: 54%
- Ki (Adenosine receptor A2b [8]): > 100 nM
- inhibition [9]: 0%
- Ki (Adenosine receptor A2a [10]): > 1000 nM
- inhibition [11]: 16%

Structure (SMILES): COc1ccc(C(=O)Nc2nc(-c3ccccc3)c(-c3nc4ccccc4c(=O)n3-c3ccc(C)cc3)s2)cc1
- Ki (Adenosine receptor A2a [1]): > 1000 nM
- Ki (Adenosine receptor A1 [2]): > 1000 nM
- inhibition [3]: 15%
- Ki (Adenosine receptor A1 [4]): > 1000 nM
- Ki (Adenosine receptor A3 [5]): > 10000 nM
- Ki (Adenosine receptor A3 [6]): 27.8 nM
- inhibition [7]: 25%
- Ki (Adenosine receptor A2b [8]): > 100 nM
- inhibition [9]: 2%
- Ki (Adenosine receptor A2a [10]): > 1000 nM
- inhibition [11]: 15%

Structure (SMILES): COc1ccc(C(=O)Nc2nc(-c3ccccc3)c(C(=O)c3ccc(Cl)cc3)s2)cc1
- Ki (Adenosine receptor A2a [1]): > 1000 nM
- Ki (Adenosine receptor A2b [14]): > 100 nM
- Ki (Adenosine receptor A1 [2]): 1.01 nM
- Ki (Adenosine receptor A1 [4]): 32.3 nM
- Ki (Adenosine receptor A3 [5]): > 10000 nM
- Ki (Adenosine receptor A3 [6]): > 1000 nM
- Ki (Adenosine receptor A2b [8]): > 100 nM
- Ki (Adenosine receptor A2a [10]): > 1000 nM
- inhibition [11]: 12%
